WT yeast gro inh = growth inhibition of WT yeast, mitochondrial fusion screen; 190,000 tested, 2.1% active; inhibition, % at 10 µM; mitochondrial fusion phenotypic screen, WT strain; in the data active = inhibition above about 58%; tested in S. cerevisiae
GRIN3A LBD mod = modulators (binders) of human NR3A ligand-binding domain | NR3A LBD differential scanning fluorimetry, Tm shift; 0% = protein alone, 100% = glycine-bound protein | Tm shift relative to glycine control, % at 25 µM | 340,000 tested, 2.5% active;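 active = melting temperature shift of at least 10% of the positive control shift, at one fixed dose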
TbMetRS inhib = Trypanosoma brucei MetRS inhibition; purified T. brucei MetRS, ATP depletion, Kinase-Glo luminescence; inhibition, % at 11.9 µM; 360,000 tested, 0.4% active; AID 624268;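 active = inhibition above a per-plate cutoff of the control wells' mean inhibition plus 3 SD, cut at about 5.5% in these data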;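 note: 0% = DMSO wells median and 100% = median of wells with control inhibitor compound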
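System: purified T. brucei MetRS enzyme / Detection: Kinase-Glo luciferase luminescence reporting remaining unconsumed ATP / Medium: HEPES buffer with MgCl2, KCl, DTT, spermine, BSA, pyrophosphatase / Replication: singlicate, one well per compound / Evaluation: percent inhibition relative to median high and low control wells / Schedule: 2 h aminoacylation at 25 °C after 15 min preincubation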
MPTP block = permeability transition pore inhibition; isolated mouse mitochondria, Ca2+ swelling absorbance, 30 min; 360,000 tested, 1.4% active; AID 602449; inhibition, % at 10 µM;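 active = inhibition of 50% or more, scaled per plate between neutral and stimulator controls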;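 note: 0% = DMSO wells given calcium and 100% = 1 mM EGTA wells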
CHOP inhibitor = CHOP inhibition in unfolded protein response; CHO-K1 CHOP-promoter luciferase, tunicamycin-induced, 15-18 h; 220,000 tested, 3.8% active; inhibition, % at 10 µM; AID 2732;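 active = compounds that reduced the stress-induced luciferase reporter signal by more than about 70% of percent inhibition, limit read from the data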;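 note: 0% = tunicamycin plus vehicle and 100% = wells without tunicamycin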
EBV gp42 block = blocks Epstein-Barr virus glycoprotein 42 binding | 220,000 tested, 0.42% active | Q1HVG2 | inhibition, % (tested at 21.74 µM) | Fluorescence polarization binding assay, mP read-out; in the data active = inhibition above about 50%
Target sequence (Q1HVG2 whole entry, looked up): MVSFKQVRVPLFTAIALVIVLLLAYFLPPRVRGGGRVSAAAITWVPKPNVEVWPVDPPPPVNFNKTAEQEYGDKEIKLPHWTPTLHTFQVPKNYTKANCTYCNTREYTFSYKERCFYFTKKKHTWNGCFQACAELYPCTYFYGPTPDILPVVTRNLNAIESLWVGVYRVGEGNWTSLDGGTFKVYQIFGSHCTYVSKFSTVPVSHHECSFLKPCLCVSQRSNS
Active calls of the source: *; x = no result shown. The list is not random: actives were taken first. Their share in the collection is about 6.4%.

SMILES	WT yeast gro inh	GRIN3A LBD mod	TbMetRS inhib	MPTP block	CHOP inhibitor	EBV gp42 block
Cc1cccc2cc(C3CC(c4ccco4)=NN3C(=O)CCC(=O)O)c(Cl)nc12 (stereo not drawn)	2	1	-1	1	-17	-2
CCOC(=O)c1c(-c2ccccc2)csc1NC(=S)NC	-2	-7	0	9	93*	1
CCc1ccc(OCC(=O)NC(C)(C)C)cc1	-4	0	-1	-1	-5	7
c1ccc(CSc2ccc3nnc(-c4cccnc4)n3n2)cc1	7	14*	0	-1	16	-10
O=C1C=C(c2cnc3ccccc3c2)C[C@@H](c2ccc3c(c2)OCO3)C1	x	0	0	0	x	x
CC(Oc1cc2oc(=O)c3c(c2cc1Cl)CCCC3)C(=O)NCC1CCC(C(=O)O)CC1 (stereo not drawn)	x	-3	0	-3	x	x
C=CCNC1=C(Cl)C(=O)N(c2cccc(Cl)c2Cl)C1=O	64*	-1	-1	2	-17	-6
CCC1CCCCN1S(=O)(=O)c1ccc2c(c1)CCN2C(=O)C1CCC1 (stereo not drawn)	3	0	0	0	18	-22
Cc1[nH]c2ccccc2c1/C=N/NC(=O)c1cc(-c2cccs2)[nH]n1	-16	21*	-1	1	9	-2
Fc1ccccc1Nc1nc2c(s1)CCc1ccccc1-2	64*	x	x	x	71*	-58
CC(C)=C1C2CCC1C(C(=O)NCc1ccccc1)C2C(=O)O (stereo not drawn)	10	-1	-1	0	82*	-9
COc1cccc(NC(=O)c2ccccc2-c2nc(-c3ccc(Cl)cc3)no2)c1	22	16*	-1	4	64	1
COc1ccc2[nH]cc(C(=O)NCCc3ccccc3)c(=O)c2c1	x	1	0	0	x	x
O=C(C1CCN(c2nnc(-n3cccc3)s2)CC1)N1CCN(c2cccc(C(F)(F)F)c2)CC1	15	0	0	0	77*	-9
CCOc1ccc(OCCOCCOc2ccccc2Cl)cc1	28	18*	0	1	35	-9
COc1ccc(CC(=O)N(C)Cc2ccc(C(C)(C)C)cc2)cc1S(=O)(=O)N1CCOCC1	x	11*	0	0	x	x
O=C(Nc1cccc(-c2csc(Nc3cccc(C(F)(F)F)c3)n2)c1)c1cc([N+](=O)[O-])cc(C(F)(F)F)c1	x	2	0	7	40	-18
Cc1cc(/C=C2\SC(=O)N(CC(=O)Nc3ccccc3F)C2=O)c(C)n1C	12	-3	0	-1	85*	-12
CC(C)c1cc(C(=O)Nc2cc(Cl)ccc2O)no1	23	-5	-1	44	x	2
N#CC1=C(c2ccccc2)/C(=C/c2ccccc2)OC1=O	42	27*	-1	3	108*	-24
O=C(Cc1c(O)c2ccccc2[nH]c1=O)NC1CCCCCCC1	-10	0	-1	1	8	-11
CC(C)c1ccc(CN2CC(C(=O)Nc3ccccc3)CC2=O)cc1 (stereo not drawn)	7	15*	0	2	23	-12
COc1cc(/C=C2\COC/C(=C\c3ccc(O)c(OC)c3)C2=O)ccc1O	x	26*	0	5	41	-12
COc1ccc(C(=O)NC(=S)NNC(=O)c2cnccn2)cc1	-4	-1	0	1	39	-6
CC(C)CN=Cc1c(O)c([N+](=O)[O-])cc2oc3c(c12)CCCC3	0	-5	0	6	84*	-12
SMILES	WT yeast gro inh	GRIN3A LBD mod	TbMetRS inhib	MPTP block	CHOP inhibitor	EBV gp42 block
COc1ccccc1-c1cc(C(F)(F)F)nc(S(=O)(=O)CCCC(=O)N2CCCCC2C)n1 (stereo not drawn)	3	2	0	-4	x	-11
NC(=O)c1ccc2c(=O)n3c(-c4cc(Cl)c(N)c(Cl)c4)csc3nc2c1	x	-2	0	-2	88*	4
COCCCN1Cc2cccc(C(=O)O)c2C1=O	1	-2	-1	-2	22	1
COc1ccc(NC(=O)COC(=O)C2CCN(S(=O)(=O)c3cccs3)CC2)cc1	0	-1	0	0	78*	-1
CCOC(=O)c1sc(NC(=S)NC(=O)c2ccccc2)c(C(=O)OCC)c1C	4	-2	0	2	77*	-29
CCC(C)c1ccc(NC(=S)Nc2ccc(OC)cc2)cc1 (stereo not drawn)	72*	0	1	25	44	11
COC(=O)CN1C(c2ccc(Cl)cc2)=Nc2ccc(Cl)cc2C1c1ccccc1 (stereo not drawn)	82*	0	0	2	38	-3
CC/C(=N/Nc1ccc(Cl)cc1)c1cnnc(SC)n1	-1	17*	0	16	-13	1
CCCC(=O)Nc1ccc2oc(-c3ccc(OC)c(Br)c3)nc2c1	1	2	0	12	96*	-12
CCOc1ccc2[nH]c(C)c(CN3CCCCC3)c(=O)c2c1	32	4	-1	0	4	0
CNc1ccc(Br)cc(C(=O)/C=C/c2cccc(OC)c2OC)c1=O	3	-1	-1	4	-87	20
CCSc1nc(=S)cc(C)[nH]1	x	10*	-1	0	-25	-1
CCOC(=O)N1CCN(c2cc(=O)n(-c3ccccc3Cl)c(=O)[nH]2)CC1	7	-1	-1	0	-10	-12
CCOC(=O)C1CCN(c2c(C(=O)c3ccccc3)cnc3ccc(Cl)cc23)CC1	75*	0	0	0	47	2
COc1ccc(OC)c(-n2nnnc2SCC(=O)NCc2ccc3c(c2)OCO3)c1	13	11*	0	0	17	-19
CNC(=S)Nc1cc(Cl)ccc1Oc1ccccc1	-5	-6	0	2	19	0
Cc1sc(NC(=O)c2ccccc2)c(C(=O)c2ccccc2)c1C	34	0	0	4	34	-16
Brc1ccc(-c2cn3nc4c(nc3n2)CCCC4)cc1	3	0	0	0	96*	-22
Oc1ccc(F)c2cccnc12	9	-1	0	0	72*	4
N#CC1=C(N)Nc2nc3ccccc3n2C1c1ccc(Cl)cc1 (stereo not drawn)	31	38*	0	6	90*	-11
COc1ccccc1/C=C/C=N/n1c(-c2cc(-c3ccccc3)n[nH]2)n[nH]c1=S	x	1	0	5	-38	1
CNC(=S)Nc1cc2oc3ccccc3c2cc1OC	x	18*	0	0	x	x
O=C(Nc1ccc(S(=O)(=O)NC2=NCCCCC2)cc1)c1cccc(S(=O)(=O)N2CCOCC2)c1	x	1	0	0	x	x
CN(C)C(=O)NC(NC(=S)Nc1ccccc1)C(Cl)(Cl)Cl (stereo not drawn)	-3	2	0	-1	11	-2
CC(=O)c1ccc2noc(-c3ccc(Cl)cc3)c2c1	-22	1	-1	0	-17	-9

Bioassay records from PubChem BioAssay.
